The values that follow come from ChEMBL document CHEMBL4808163, “Benzothiazolyl and Benzoxazolyl Hydrazones Function as Zinc Metallochaperones to Reactivate Mutant p53” (J Med Chem, 2021).

The Kd is the concentration at which binding is half-saturated. Read a low Kd as a tighter complex. The EC50 is the concentration needed to bring the measured effect to its halfway point. By inhibition is commonly meant the relative decrease from the control value, in per cent. The Papp is a coefficient for how fast a substance crosses the barrier. As usually defined, the MTD is the highest dose tested that stayed within the study's limit of toxicity.

A short description of data set [1]: Induction of Zinc-dependent p53 R175H mutant refolding by assessing wild type conformation. A digest of the protocol: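 Cells grown on coverslips and treated, fixed in 4% paraformaldehyde 10 min, permeabilized in 0.5% Triton X-100 5 min. Stained overnight with conformation-specific antibodies PAB1620 (1:50, wild-type fold) and PAB240 (1:400, misfolded/unfolded), then goat anti-mouse IgG secondary for 40 min.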

Data set [2] in a line: Binding affinity to Zn(II)+ incubated for 60 mins using FluoZin-3 by fuorescence assay.
Data set [3] can be described thus: Growth inhibition of human TOV112D cells harbouring p53 R175H mutant incubated for 3 days combination with etoposide by MTS assay. The settings on record: TOV-112D, 72 h. It is filed as functional, cell-based. An outline of the steps:
(§1)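 5000 cells per well seeded to reach 50% confluence the next day, then given serial dilutions of compound; line 1 cells also received 5 Gy γ-irradiation, line 2 cells also received etoposide (level not stated). Growth read by MTS or Calcein AM after 3 days (72 h). EC50 taken from dilution curve; three independent experiments, each in triplicate, Student's t test.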
For orientation: Tetrazolium assays rely on reduction of a dye to a coloured formazan, in cell work by metabolically active cells.

Data set [4] addresses 5-hydroxytryptamine receptor 2A (Homo sapiens, UniProt P28223). Nature of the data set: Displacement of [125I]+/-DOI from human recombinant 5-HT2A receptor at 10 uM after 60 mins by scintillation counting analysis relative to control. To be noted: recombinant human 5-HT2A receptor, probe [125I]+/-DOI. Background: In a radioligand displacement assay an active substance lowers the binding of a labelled ligand.

Data set [5] can be described thus: Stability in simulated gastric fluid assessed as parent compound remaining measured at 37 degC. The format is ADME. To be noted: simulated gi fluid. A digest of the protocol: (§2)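 Incubation in simulated gastric fluid (pH 1–2) at room temperature (~23 °C) or 37 °C. Parent compound remaining quantified by HPLC at 220 and 254 nm, with peak identity confirmed by LC–MS.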

Another data set deals with hERG (KCNH2) (Homo sapiens, UniProt Q12809). The data set can be described thus: Displacement of [3H]-dofetilide from human recombinant ERG at 10 uM relative to control. To be noted: probe [3H]-dofetilide.
Data set [6] addresses Sodium-dependent noradrenaline transporter (Homo sapiens, UniProt P23975). The data set can be described thus: Displacement of [3H]nisoxetine from recombinant human norepinephrine transporter at 10 uM incubated for 120 mins by radiometric scintillation analysis relative to control. It is filed as ADME. The settings on record: probe [3H]nisoxetine.
Data set [7] is described as follows: Stability in simulated gastric fluid assessed as parent compound remaining measured after 6 hrs at room temperature. It is filed as ADME. The settings on record: read-out: Stabilty. An outline of the steps:
as §2

The nature of data set [8]: Growth inhibition of human TOV112D cells harbouring p53 R175H mutant incubated for 3 days combination with 5 Gy radiation by MTS assay. It is filed as functional, cell-based. To be noted: TOV-112D, 72 h. A digest of the protocol: as §1
Data set [9] relates to TOV112D. Nature of the data set: Growth inhibition of human TOV112D cells harbouring p53 R175H mutant incubated for 3 days by MTS assay. It is filed as functional, cell-based. To be noted: 72 h.
Data set [10] can be described thus: Binding affinity to Cu(II)+ using CuSO4.
Data set [11] in a line: Apparent permeability in human Caco-2 cells at 5 uM measured up to 90 mins by LC-MS/MS analysis. It is filed as ADME, cell-based.
Data set [12] is described as follows: Stability in simulated gastric fluid assessed as parent compound remaining measured after 7 hrs at room temperature. The format is ADME. To be noted: read-out: Stabilty. A digest of the protocol:
as §2

Data set [13] has as its system TOV112D. The data set can be described thus: Anticancer activity against human TOV112D cells harbouring p53 R175H mutant xenografted NCr nu/nu mouse assessed as tumor growth inhibition at 5.73 mg/kg, ip relative to control. To be noted: read-out: TGI. The format is functional. A digest of the protocol:
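Tumors (five per group) were grown to 50 mm³, then the compound was given ip daily. Dimensions were measured every other day, with volume = L × W² × π/6. Significance was tested by Student's t test.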
(In general: A xenograft is tissue or cells of one species grown in another, often human tumour cells in immunodeficient mice.)

A short description of data set [14]: Toxicity in mouse assessed as maximum tolerated dose. To be noted: in vivo. An outline of the steps:
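Acute single-dose test in NCr nu/nu nude mice aged 8–12 weeks, 5 mice per dose. One intraperitoneal injection was given, then health, behaviour and body weight were monitored.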

Structures are written as SMILES. Activity calls are given as the source filed them. No cut-off for these calls is given here.

hERG (KCNH2), sequence (Q12809 whole entry): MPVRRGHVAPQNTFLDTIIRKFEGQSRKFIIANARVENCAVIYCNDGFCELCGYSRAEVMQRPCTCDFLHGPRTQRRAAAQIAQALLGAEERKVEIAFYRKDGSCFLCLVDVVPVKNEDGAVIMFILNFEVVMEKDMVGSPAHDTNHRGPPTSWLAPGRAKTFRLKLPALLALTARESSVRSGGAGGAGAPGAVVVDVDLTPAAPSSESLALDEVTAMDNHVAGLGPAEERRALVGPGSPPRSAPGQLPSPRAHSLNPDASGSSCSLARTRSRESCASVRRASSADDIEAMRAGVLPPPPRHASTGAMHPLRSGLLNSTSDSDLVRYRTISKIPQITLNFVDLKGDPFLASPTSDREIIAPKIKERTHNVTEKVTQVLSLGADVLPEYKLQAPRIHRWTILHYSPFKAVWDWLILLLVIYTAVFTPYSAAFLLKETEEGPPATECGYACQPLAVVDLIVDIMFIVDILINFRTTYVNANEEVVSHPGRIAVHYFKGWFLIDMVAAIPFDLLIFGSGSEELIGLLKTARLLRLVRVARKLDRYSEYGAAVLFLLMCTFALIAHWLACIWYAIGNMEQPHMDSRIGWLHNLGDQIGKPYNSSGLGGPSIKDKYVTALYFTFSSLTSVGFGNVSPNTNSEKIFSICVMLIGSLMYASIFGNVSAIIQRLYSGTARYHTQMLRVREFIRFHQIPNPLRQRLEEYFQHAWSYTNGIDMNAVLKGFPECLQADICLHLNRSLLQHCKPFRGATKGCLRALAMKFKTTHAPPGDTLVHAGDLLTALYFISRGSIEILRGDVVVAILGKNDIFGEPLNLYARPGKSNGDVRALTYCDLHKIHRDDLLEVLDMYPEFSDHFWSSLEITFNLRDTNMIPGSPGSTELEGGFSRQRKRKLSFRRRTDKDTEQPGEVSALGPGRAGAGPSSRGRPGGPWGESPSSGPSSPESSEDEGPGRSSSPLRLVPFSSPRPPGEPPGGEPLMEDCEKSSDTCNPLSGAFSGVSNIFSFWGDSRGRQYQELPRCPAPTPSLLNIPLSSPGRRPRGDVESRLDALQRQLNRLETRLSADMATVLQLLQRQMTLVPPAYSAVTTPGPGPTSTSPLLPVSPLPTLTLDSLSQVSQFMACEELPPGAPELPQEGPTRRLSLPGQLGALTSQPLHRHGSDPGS
5-hydroxytryptamine receptor 2A, sequence (P28223 whole entry): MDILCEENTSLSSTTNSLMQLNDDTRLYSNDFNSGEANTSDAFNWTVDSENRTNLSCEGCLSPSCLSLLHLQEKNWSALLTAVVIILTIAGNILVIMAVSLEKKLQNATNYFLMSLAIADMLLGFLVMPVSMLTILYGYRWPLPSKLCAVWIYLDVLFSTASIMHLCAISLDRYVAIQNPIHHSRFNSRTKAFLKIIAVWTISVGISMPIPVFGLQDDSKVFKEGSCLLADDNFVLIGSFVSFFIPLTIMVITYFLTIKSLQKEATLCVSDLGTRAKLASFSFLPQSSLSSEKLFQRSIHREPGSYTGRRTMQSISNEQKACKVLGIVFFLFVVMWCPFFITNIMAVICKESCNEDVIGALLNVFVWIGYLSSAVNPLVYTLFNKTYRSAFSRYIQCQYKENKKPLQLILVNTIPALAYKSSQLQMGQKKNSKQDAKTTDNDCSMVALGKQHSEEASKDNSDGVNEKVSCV
Sodium-dependent noradrenaline transporter, sequence (P23975 whole entry): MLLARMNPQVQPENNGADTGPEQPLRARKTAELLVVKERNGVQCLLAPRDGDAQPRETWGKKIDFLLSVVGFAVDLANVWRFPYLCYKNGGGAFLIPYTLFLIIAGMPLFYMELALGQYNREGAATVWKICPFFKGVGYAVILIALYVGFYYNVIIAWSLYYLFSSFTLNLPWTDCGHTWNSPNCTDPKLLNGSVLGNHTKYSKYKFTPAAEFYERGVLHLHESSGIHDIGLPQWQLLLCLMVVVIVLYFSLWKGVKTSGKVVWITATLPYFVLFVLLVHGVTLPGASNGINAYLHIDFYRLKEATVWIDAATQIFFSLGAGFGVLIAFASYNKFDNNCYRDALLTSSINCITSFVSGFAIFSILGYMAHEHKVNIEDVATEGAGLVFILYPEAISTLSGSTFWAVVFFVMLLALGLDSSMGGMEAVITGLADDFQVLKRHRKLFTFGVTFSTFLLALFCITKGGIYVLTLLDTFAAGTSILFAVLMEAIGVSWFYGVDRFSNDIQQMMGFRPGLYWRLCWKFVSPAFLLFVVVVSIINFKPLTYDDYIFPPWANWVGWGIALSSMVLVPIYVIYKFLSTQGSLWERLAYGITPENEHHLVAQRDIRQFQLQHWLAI

With `C/C(=N\Nc1nc2ccccc2n1CCN1CCC(F)(F)C1)c1ccccn1`, the result in data set [1] was Active. In addition, the Kd was determined as 26 nM in data set [2] and 0.001 pM in [10]. The EC50 came to 120 nM in data set [3], 180 nM in data set [8] and 151 nM with TOV112D [9]. Moreover, in [4], the inhibition at 1 h, 10 µM is 92%. In addition, in data set [5], the Stabilty is listed as above 82%. Also, at hERG (KCNH2), the inhibition at 10 µM came out at 101%. The inhibition at 2 h, 10 µM in [6] is -1%. The remaining at 6 h in data set [7] was above 92%.
`C/C(=N\NC(=S)N1CCC1)c1ccccn1`: the outcome in data set [1] was Active. In [11], the Papp at […], 5 µM turned out to be 4.4 ×10⁻⁶ cm/s. The remaining at 7 h in [12] is 22%. Further, in the data set on TOV112D [13], the inhibition in vivo at 5.73 mg/kg was found to be 63%. The MTD in data set [14] was found to be 5 mg/kg.
